Measurements from ChEMBL document CHEMBL1764966, “Trigonosins A-F, daphnane diterpenoids from Trigonostemon thyrsoideum” (J Nat Prod, 2011).
Structures can show the parent of a compound that is named as a salt.

Assays:
Format in all cases: functional, cell-based
[1] = system: MCF7; experiment: Cytotoxicity against human MCF7 cells assessed as inhibition of cell proliferation after 72 hrs by SRB assay; settings: MCF7, 72 h
How it was run: (§1)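 Sulforhodamine B (SRB) read-out of proliferation inhibition. Cells (A549 lung adenocarcinoma; MCF-7 breast cancer) were seeded 24 h before treatment, then exposed continuously to a range of compound concentrations for 72 h. Inhibition rates were derived from the SRB signal. Adriamycin served as the positive control.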

[2] = system: A549; experiment: Cytotoxicity against human A549 cells assessed as inhibition of cell proliferation after 72 hrs by SRB assay; settings: A549, 72 h; how it was run: as §1
[3] = system: HL-60; experiment: Cytotoxicity against human HL60 cells assessed as inhibition of cell proliferation after 72 hrs by MTT assay; settings: HL-60, 72 h
How it was run: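 HL-60 promyelocytic leukemia cells were plated 24 h ahead, then exposed continuously to varying compound concentrations for 72 h. Proliferation inhibition was determined by MTT assay. Adriamycin served as the positive control.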

COc1cccc2c1C(=O)c1c(O)c3c(c(O)c1C2=O)C[C@@](O)(C(=O)CO)C[C@@H]3O[C@H]1C[C@H](N)[C@H](O)[C@H](C)O1 [DOXORUBICIN HYDROCHLORIDE]
IC50 [1]: 0.15 µM
IC50 [2]: 0.41 µM
IC50 [3]: 0.13 µM

C=C(C)[C@@]12OC3(c4ccccc4)O[C@@H]1[C@@H]1[C@@H]4O[C@]4(C)[C@@H](O)[C@@]4(O)[C@@H](C[C@H](C)[C@@H]4O)[C@@]1(O3)[C@H](C)[C@@H]2OC(=O)c1ccccc1 [TRIGONOSIN A]
IC50 [1]: > 10 µM
IC50 [2]: > 10 µM
IC50 [3]: > 10 µM

C[C@H]1[C@@H]2CC[C@@H]1[C@H](OC(=O)c1ccccc1)/C=C/C=C/C(=O)O[C@H]1[C@@H](C)C[C@@H]3[C@]1(O)[C@H](O)[C@@]1(CO)O[C@H]1[C@H]1[C@H]4OC5(c6ccccc6)O[C@@H]([C@@H](C)[C@@]13O5)[C@@]4(O)[C@](C)(O)C2 [TRIGONOSIN E]
IC50 [1]: > 10 µM
IC50 [2]: > 10 µM
IC50 [3]: > 10 µM

C=C(C)[C@@]12OC3(c4ccccc4)O[C@@H]1[C@@H]1[C@H](O)[C@@](C)(O)[C@@H](O)[C@@]4(O)[C@@H](C[C@H](C)[C@@H]4O)[C@@]1(O3)[C@H](C)[C@@H]2OC(=O)c1ccccc1 [TRIGONOSIN C]
IC50 [1]: > 10 µM
IC50 [2]: > 10 µM
IC50 [3]: > 10 µM

C=C(C)[C@@]12OC3(c4ccccc4)O[C@@H]1[C@@H]1[C@@H]4O[C@]4(C)[C@@H](O)[C@]4(O)C(=O)C(C)=C[C@H]4[C@@]1(O3)[C@H](C)[C@@H]2OC(=O)c1ccccc1 [TRIGOXYPHIN A]
IC50 [1]: > 10 µM
IC50 [2]: > 10 µM
IC50 [3]: > 10 µM

C=C(C)[C@@]1(OC(=O)c2ccccc2)[C@H](OC(C)=O)[C@@H]2[C@H](OC(C)=O)[C@]3(C)O[C@@]4([C@@H]3O)[C@@H](O)[C@@H](C)C[C@H]4[C@@]2(O)[C@H](C)[C@@H]1OC(C)=O [TRIGONOSIN D]
IC50 [1]: > 10 µM
IC50 [2]: > 10 µM
IC50 [3]: > 10 µM

CC(C)CC(=O)O[C@H]1/C=C/C=C/C(=O)O[C@H]2[C@@H](C)C[C@@H]3[C@]2(O)[C@H](O)[C@@]2(CO)O[C@H]2[C@H]2[C@H]4OC5(c6ccccc6)O[C@@H]([C@@H](C)[C@@]23O5)[C@@]4(O)[C@](C)(O)C[C@H]2CC[C@H]1[C@H]2C [REDIOCIDE A]
IC50 [1]: > 10 µM
IC50 [2]: > 10 µM
IC50 [3]: > 10 µM

C=C(C)[C@@]12OC3(c4ccccc4)O[C@@H]1[C@@H]1[C@@H]4O[C@]4(C)[C@@H](O)[C@]4(O)C(=O)[C@@H](C)C[C@H]4[C@@]1(O3)[C@H](C)[C@@H]2OC(=O)c1ccccc1 [TRIGOXYPHIN B]
IC50 [1]: > 10 µM
IC50 [2]: > 10 µM
IC50 [3]: > 10 µM

C=C(C)[C@@]12OC3(c4ccccc4)O[C@@H]1[C@@H]1[C@@H]4O[C@]4(CO)[C@@H](O)[C@@]4(O)[C@@H](C[C@H](C)[C@@H]4O)[C@@]1(O3)[C@H](C)[C@@H]2OC(=O)c1ccccc1 [TRIGONOSIN B]
IC50 [1]: > 10 µM
IC50 [2]: > 10 µM
IC50 [3]: > 10 µM

C[C@H]1[C@@H]2CC[C@@H]1[C@@H](OC(=O)c1ccccc1)/C=C/C=C/C(=O)O[C@H]1[C@@H](C)C[C@@H]3[C@]1(O)[C@H](O)[C@@]1(CO)O[C@H]1[C@H]1[C@H]4OC5(c6ccccc6)O[C@@H]([C@@H](C)[C@@]13O5)[C@@]4(O)[C@](C)(O)C2 [REDIOCIDE C]
IC50 [1]: > 10 µM
IC50 [2]: > 10 µM
IC50 [3]: > 10 µM

C[C@H]1[C@@H]2CC[C@@H]1[C@@H](OC(=O)c1ccccc1)/C=C/C=C\C(=O)O[C@H]1[C@@H](C)C[C@@H]3[C@]1(O)[C@H](O)[C@@]1(CO)O[C@H]1[C@H]1[C@H]4OC5(c6ccccc6)O[C@@H]([C@@H](C)[C@@]13O5)[C@@]4(O)[C@](C)(O)C2 [TRIGONOSIN F]
IC50 [1]: > 10 µM
IC50 [2]: > 10 µM
IC50 [3]: > 10 µM
